Measured values taken from ChEMBL document CHEMBL1123347, “Topical nonsteroidal antipsoriatic agents. 1. 1,2,3,4-Tetraoxygenated naphthalene derivatives” (J Med Chem, 1986).

Assays:
[1] = Statistical significance, p values as compared to positive control by students t-test; I=Insoluble; assay type: ADME
Method in brief: (§1)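 Same arachidonic acid ear-edema model: 2 mg total topical dose in acetone, given 60 min before arachidonic acid, with 8 animals per group. Edema is measured by ear plug weight 1 h after arachidonic acid. p values come from Student's t-test against the concurrent arachidonic acid positive control. Thresholds are given as + (≤0.05) and so on.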

[2] = Partition coefficient (logP); assay type: physicochemical; conditions: octanol/water
Method in brief: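 Lipophilicity (log P) measured by 1-octanol-coated reversed-phase HPLC. The mobile phase is pH 7.4 PBS saturated with 1-octanol, run on RP-18 or C-18 packing. A second system is linked to the first through overlapping series. For the most lipophilic analogues that could not be detected, log P is calculated from Free-Wilson-derived substituent constants assuming additivity.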

[3] = test system: Mus musculus; experiment: Compound was tested for inhibition of arachidonic acid induced mouse ear edema at 2 mg of dose; I=Insoluble; assay type: functional, organism-based
Method in brief: (§2)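 Mouse ear edema induced by arachidonic acid (dissolved in acetone at 100 mg/mL). Test agent is applied topically in acetone, 2 mg/0.02 mL per total dose, 60 min before arachidonic acid. Ear edema is read 1 h later as the weight gain of an 8-mm-diameter ear plug. It is compared with acetone-only and arachidonic acid-only controls run in the same experiment. n = 8 per group; percent inhibition is reported as mean.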

[4] = Statistical significance, p values as compared to positive control by students t-test; assay type: ADME; method in brief: as §1
[5] = test system: Mus musculus; experiment: Compound was tested for inhibition of arachidonic acid induced mouse ear edema at 2 mg of dose; assay type: functional; method in brief: as §2

Significance [1] | logP [2] | Significance [4] | Compound | inhibition [3] | Inhibition [5] [%]
Insoluble | 5.8 | – | CCC(=O)Oc1c(Oc2ccccc2)c(Oc2ccccc2)c(OC(=O)CC)c2ccccc12 | Insoluble | –
– | 3.26 | <= 0.001 | COc1c(OC)c(OC(C)=O)c2cc(Cl)ccc2c1OC(C)=O [LONAPALENE] | – | 54
Insoluble | 7.8 | – | CC(C)(C)C(=O)Oc1c(Oc2ccccc2)c(Oc2ccccc2)c(OC(=O)C(C)(C)C)c2ccccc12 | Insoluble | –
Insoluble | 4.8 | – | CC(=O)Oc1c(Oc2ccccc2)c(Oc2ccccc2)c(OC(C)=O)c2ccccc12 | Insoluble | –
